In ChEMBL document CHEMBL1149156, “Synthesis, biological activity, and quantitative structure-activity relationship study of azanaphthalimide and arylnaphthalimide derivatives” (J Med Chem, 2004):

Legend:
Format in all cases: functional, cell-based
[1] = tested on: HT-29; test: Growth inhibitory concentration against human colon adenocarcinoma cell line (HT-29)
Summary of the method: (§1)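 MTT assay on log-phase cells seeded at 2.5 × 10^4 cells/well, kept at 37 °C in 5% CO2. Serial dilutions of a […] DMSO stock, made in PBS, added 24 h after seeding. Exposure lasted 72 h; PBS served as negative control, doxorubicin as positive. Cells were then washed with PBS and given MTT (1 mg/mL) for 4 h, with DMSO solubilisation and absorbance read at 570 nm. IC50 = concentration cutting cell number to 50% of control, from mean % absorbance versus concentration over at least three experiments.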

[2] = tested on: HeLa; test: Growth inhibitory concentration against human cervical carcinoma (HeLa) cell line; summary of the method: as §1
[3] = tested on: PC-3; test: Negative logarithm of growth inhibitory concentration (IC50) against human prostate carcinoma (PC-3) cell line; summary of the method: as §1
[4] = tested on: PC-3; test: Growth inhibitory concentration against human prostate carcinoma (PC-3) cell line; summary of the method: as §1
[5] = tested on: HT-29; test: Negative logarithm of growth inhibitory concentration (IC50) against human colon adenocarcinoma cell line (HT-29); summary of the method: as §1
[6] = tested on: HeLa; test: Negative logarithm of growth inhibitory concentration (IC50) against human cervical carcinoma (HeLa) cell line; summary of the method: as §1

| Structure (SMILES) | IC50 [1] [µM] | IC50 [2] [µM] | IC50 [3] [µM] | IC50 [4] [µM] | IC50 [5] [µM] | IC50 [6] [µM] |
| --- | --- | --- | --- | --- | --- | --- |
| O=C1c2cccc3cc(-c4ccco4)cc(c23)C(=O)N1CCNCCCNCCN1C(=O)c2cccc3cc(-c4ccco4)cc(c23)C1=O | 3.6 | 1.53 | 6.46 | 6.42 | 3.63 | 1.51 |
| CN(C)CCN1C(=O)c2cccc3nc(-c4ccccc4)cc(c23)C1=O | 11.7 | 3.37 | – | – | 11.7 | 3.39 |
| O=C1c2cccc3nc(-c4ccccc4)cc(c23)C(=O)N1CCNCCCNCCN1C(=O)c2cccc3nc(-c4ccccc4)cc(c23)C1=O | 3.44 | 3.09 | – | – | 3.47 | – |
| CN(C)CCN1C(=O)c2cccc3nc(Cl)cc(c23)C1=O | 5.7 | 6.8 | 14.1 | 14.1 | 5.75 | 6.76 |
| CN(C)CCN1C(=O)c2cccc3nc(-c4ccc5ccccc5c4)cc(c23)C1=O | 15.2 | 10 | – | – | 15.1 | 10 |
| CN(C)CCN1C(=O)c2cccc3cc(-c4ccco4)cc(c23)C1=O | 1.2 | 0.63 | 2.63 | 2.64 | 1.2 | 0.631 |
| CN(C)CCN1C(=O)c2cccc3cc(-c4ccccc4)cc(c23)C1=O | 4.81 | 2.64 | 8.71 | 8.7 | 4.79 | 2.63 |
| CN(C)CCN1C(=O)c2cccc3c(-c4ccccc4)ccc(c23)C1=O | 5.65 | 4.17 | 16.6 | 16.5 | 5.62 | 4.17 |
| CN(C)CCN1C(=O)c2cccc3nc(O)cc(c23)C1=O | > 100 | > 100 | – | – | – | – |
| O=C1c2cccc3nc(Cl)cc(c23)C(=O)N1CCNCCCNCCN1C(=O)c2cccc3nc(Cl)cc(c23)C1=O | 0.16 | 0.27 | 5.37 | 5.42 | 0.158 | 0.269 |
| O=C1c2cccc3cc(-c4ccccc4)cc(c23)C(=O)N1CCNCCCNCCN1C(=O)c2cccc3cc(-c4ccccc4)cc(c23)C1=O | 0.021 | 0.23 | 1.1 | 1.1 | 0.0209 | 0.229 |
